From ChEMBL document CHEMBL5584325, “Discovery of novel coumarin triazolyl and phenoxyphenyl triazolyl derivatives targeting amyloid beta aggregation-mediated oxidative stress and neuroinflammation for enhanced neuroprotection” (RSC Med Chem, 2024)
Active and inactive are the calls of the source. The calls are words filed in the database; no cut-off is given here.

Experiments:
[1] = tested on: BV-2; test: Neuroprotective activity in amyloid beta (1 to 42)-induced oxidative stress in mouse BV-2 cells assessed as intracellular ROS level at 40 uM measured after 24 hrs by DCFH-DA staining based fluorescence assay (reference value: 150.91 +/- 0.49%); format: functional
[2] = tested on: SH-SY5Y; test: Neuroprotective activity against human SH-SY5Y cells co-cultured with 40 uM compound pretreated BV-2 cells exposed to amyloid beta (1 to 42) assessed as cell viability measured after 24 hrs by MTT assay (reference value: 80.62 +/- 0.86%); format: functional; settings: read-out: Activity
[3] = tested on: BV-2; test: Neuroprotective activity in amyloid beta (1 to 42)-induced inflammation in mouse BV-2 cells assessed as IL-1beta mRNA expression at 40 uM measured after 24 hrs by SYBR green staining based qRT-PCR analysis (reference value: 1.53 +/- 0.13%); format: functional
[4] = tested on: BV-2; test: Neuroprotective activity in amyloid beta (1 to 42)-induced inflammation in mouse BV-2 cells assessed as TNFalpha mRNA expression at 40 uM measured after 24 hrs by SYBR green staining based qRT-PCR analysis (reference value: 1.73 +/- 0.22%); format: functional
[5] = biological target: T1, Amyloid-beta precursor protein (Homo sapiens, UniProt P05067); test: Inhibition of amyloid beta (1 to 42) aggregation in mouse BV-2 cells exposed to amyloid-beta (1 to 42) (unknown origin) at 40 uM measured after 24 to 48 hrs by thioflavin T staining based fluorescence assay; format: cell-based; settings: time 24-48 hrs
T1 sequence (P05067 whole entry): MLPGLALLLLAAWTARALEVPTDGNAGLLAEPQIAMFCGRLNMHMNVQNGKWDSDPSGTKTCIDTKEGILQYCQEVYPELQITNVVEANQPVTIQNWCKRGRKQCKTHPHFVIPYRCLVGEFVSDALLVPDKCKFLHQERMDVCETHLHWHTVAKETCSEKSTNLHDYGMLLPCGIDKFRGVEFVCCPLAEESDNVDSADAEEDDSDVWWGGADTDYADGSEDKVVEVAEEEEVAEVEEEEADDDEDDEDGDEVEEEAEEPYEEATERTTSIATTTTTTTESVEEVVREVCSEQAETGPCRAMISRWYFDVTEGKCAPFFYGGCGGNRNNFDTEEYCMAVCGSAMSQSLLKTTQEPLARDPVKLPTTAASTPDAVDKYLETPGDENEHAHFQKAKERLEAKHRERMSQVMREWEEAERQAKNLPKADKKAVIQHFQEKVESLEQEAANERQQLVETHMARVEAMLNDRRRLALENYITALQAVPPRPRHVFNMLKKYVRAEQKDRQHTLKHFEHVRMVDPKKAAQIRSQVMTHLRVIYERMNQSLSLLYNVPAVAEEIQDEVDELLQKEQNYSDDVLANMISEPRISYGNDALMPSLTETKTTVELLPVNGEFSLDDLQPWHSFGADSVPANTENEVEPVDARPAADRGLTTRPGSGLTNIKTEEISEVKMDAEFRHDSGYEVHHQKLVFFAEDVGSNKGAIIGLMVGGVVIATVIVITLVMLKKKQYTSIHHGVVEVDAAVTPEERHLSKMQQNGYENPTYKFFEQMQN

[6] = biological target: T1, Amyloid-beta precursor protein; test: Inhibition of amyloid beta (1 to 42) (unknown origin) aggregation at 100 uM incubated for 48 hrs by ThioflavinT staining based fluorescence assay relative to control
Procedure, shortened: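 Compound in DMSO (1 μl of a 1 mM solution) mixed with 9 μl of 25 μM Aβ1–42 in Tris pH 7.4. Incubated 48 h at 37 °C without agitation, then 200 μl of 5 μM ThT added. Fluorescence read at ex 446/em 500 nm; % inhibition vs DMSO control, solvent blank subtracted.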

[7] = tested on: BV-2; test: Neuroprotective activity in amyloid beta (1 to 42)-induced inflammation in mouse BV-2 cells assessed as […] in IL-6 mRNA expression at 40 uM measured after 24 hrs by SYBR green staining based qRT-PCR analysis relative to control; format: functional
[8] = Octanol/water partition coefficient, log P of the compound incubated for 2 hrs under shaking condition by HPLC analysis; format: physicochemical
Procedure, shortened: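 Shake-flask log P: 10 mM stock (DMSO, or octanol for highly lipophilic compounds) partitioned between mutually saturated octanol and water at three phase ratios. Shaken 2 h at 25 ± 1 °C, phases separated, each phase quantified by C18 HPLC-UV. Mobile phase 0.1% formic acid:methanol 40:60; log P averaged over the three ratios.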

[9] = tested on: BV-2; test: Neuroprotective activity in amyloid beta (1 to 42)-induced cytotoxicity in mouse BV-2 cells assessed as cell viability at 40 uM measured after 24 hrs by MTT assay (reference value: 54.96 +/- 1.12%); format: functional; settings: read-out: Activity
[10] = Induction of ROS generation in mouse BV-2 cells at 40 uM measured after 24 hrs by DCFH-DA staining based fluorescence assay; format: toxicity, cell-based; settings: bv-2, 24 h
Procedure, shortened: (§1)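 BV-2 cells seeded overnight at 1 × 10^4/well, compound alone (no Aβ). Cells loaded with 20 μM (final) DCFH-DA for 30 min at 37 °C, washed, then given conditioned medium for 24 h. Fluorescence read at ex […] nm. Expressed as % of control; n = 3 in triplicate, one-way ANOVA with LSD.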

[11] = tested on: BV-2; test: Cytotoxicity against mouse BV-2 cells assessed as reduction in cell viability at 40 uM measured after 24 hrs by MTT assay; format: toxicity, cell-based; settings: bv-2, 24 h
Procedure, shortened: (§2)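 BV-2 microglia grown in DMEM with 10% FBS, HEPES and Glutamax at 37 °C, 5% CO2, seeded overnight at 1 × 10^4 cells/well. Compound alone at 0–200 μM (range extended lower where needed) for 24 h. MTT 2 h at 37 °C, formazan dissolved in DMSO, A570 read. Used to pick non-toxic concentrations.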

[12] = biological target: T1, Amyloid-beta precursor protein; test: Inhibition of amyloid beta (1 to 42) (unknown origin) aggregation incubated for 48 hrs by ThioflavinT staining based fluorescence assay
[13] = tested on: BV-2; test: Neuroprotective activity in amyloid beta (1 to 42)-induced cytotoxicity in mouse BV-2 cells assessed as cell viability at 20 uM measured after 24 hrs by MTT assay (reference value: 54.96 +/- 1.12%); format: functional; settings: read-out: Activity
[14] = tested on: BV-2; test: Neuroprotective activity in amyloid beta (1 to 42)-induced morphological changes in mouse BV-2 cells at 20 uM; format: functional, cell-based
[15] = tested on: BV-2; test: Cytotoxicity against mouse BV-2 cells assessed as reduction in cell viability at 20 uM measured after 24 hrs by MTT assay; format: toxicity, cell-based; settings: bv-2, 24 h; procedure, shortened: as §2
[16] = tested on: BV-2; test: Cytotoxicity against mouse BV-2 cells assessed as reduction in cell viability at 10 to 200 uM measured after 24 hrs by MTT assay; format: toxicity, cell-based; settings: bv-2, 24 h, dose 10-200 µM; procedure, shortened: as §2
[17] = tested on: BV-2; test: Neuroprotective activity in amyloid beta (1 to 42)-induced cytotoxicity in mouse BV-2 cells assessed as cell viability at 150 uM measured after 24 hrs by MTT assay (reference value: 54.96 +/- 1.12%); format: functional; settings: read-out: Activity
[18] = tested on: BV-2; test: Cytotoxicity against mouse BV-2 cells assessed as reduction in cell viability at 150 uM measured after 24 hrs by MTT assay; format: toxicity, cell-based; settings: bv-2, 24 h; procedure, shortened: as §2
[19] = tested on: BV-2; test: Neuroprotective activity in amyloid beta (1 to 42)-induced inflammation in mouse BV-2 cells assessed as IL-1beta mRNA expression at 2.5 uM measured after 24 hrs by SYBR green staining based qRT-PCR analysis (reference value: 1.53 +/- 0.13%); format: functional
[20] = biological target: T1, Amyloid-beta precursor protein; test: Inhibition of amyloid beta (1 to 42) (unknown origin) aggregation assessed as reduction in amyloid beta fibril formation at 2.5 uM measured after 48 hrs by transmission electron microscopy
[21] = tested on: BV-2; test: Neuroprotective activity in amyloid beta (1 to 42)-induced cytotoxicity in mouse BV-2 cells assessed as cell viability at 2.5 uM measured after 24 hrs by MTT assay (reference value: 54.96 +/- 1.12%); format: functional; settings: read-out: Activity
[22] = Induction of ROS generation in mouse BV-2 cells at 2.5 uM measured after 24 hrs by DCFH-DA staining based fluorescence assay; format: toxicity, cell-based; settings: bv-2, 24 h; procedure, shortened: as §1
[23] = tested on: BV-2; test: Neuroprotective activity in amyloid beta (1 to 42)-induced inflammation in mouse BV-2 cells assessed as change in IL-6 mRNA expression at 2.5 uM measured after 24 hrs by SYBR green staining based qRT-PCR analysis; format: functional, cell-based
[24] = tested on: BV-2; test: Neuroprotective activity in amyloid beta (1 to 42)-induced oxidative stress in mouse BV-2 cells assessed as intracellular ROS level at 2.5 uM measured after 24 hrs by DCFH-DA staining based fluorescence assay (reference value: 150.91 +/- 0.49%); format: functional
[25] = tested on: BV-2; test: Neuroprotective activity in amyloid beta (1 to 42)-induced morphological changes in mouse BV-2 cells assessed as appearance of healthy cells at 2.5 uM; format: functional, cell-based
[26] = tested on: BV-2; test: Cytotoxicity against mouse BV-2 cells assessed as reduction in cell viability at 2.5 uM measured after 24 hrs by MTT assay; format: toxicity, cell-based; settings: bv-2, 24 h; procedure, shortened: as §2
[27] = tested on: BV-2; test: Neuroprotective activity in amyloid beta (1 to 42)-induced inflammation in mouse BV-2 cells assessed as TNFalpha mRNA expression at 2.5 uM measured after 24 hrs by SYBR green staining based qRT-PCR analysis (reference value: 1.73 +/- 0.22%); format: functional
[28] = biological target: T1, Amyloid-beta precursor protein; test: Inhibition of amyloid beta (1 to 42) (unknown origin) aggregation assessed as appearance of collapsed amyloid beta fibrils at 2.5 uM measured after 48 hrs by transmission electron microscopy
[29] = biological target: T1, Amyloid-beta precursor protein; test: Inhibition of amyloid beta (1 to 42) aggregation in mouse BV-2 cells exposed to amyloid-beta (1 to 42) (unknown origin) at 2.5 uM measured after 24 to 48 hrs by thioflavin T staining based fluorescence assay; format: cell-based; settings: time 24-48 hrs
[30] = tested on: SH-SY5Y; test: Neuroprotective activity against human SH-SY5Y cells co-cultured with 2.5 uM compound pretreated BV-2 cells exposed to amyloid beta (1 to 42) assessed as cell viability measured after 24 hrs by MTT assay (reference value: 80.62 +/- 0.86%); format: functional; settings: read-out: Activity

| SMILES | inhibition [6] | logP at 2 h [8] | IC50 [12] | further results |
| --- | --- | --- | --- | --- |
| COc1cc(/C=C/C(=O)NCc2cn(-c3cc4ccccc4oc3=O)nn2)ccc1O | < 50% | 2.65 | – | Activity [1]: 76.83%; viability at 40 µM [2]: 88.3%; Activity [3]: 0.47%; Activity [4]: 0.64%; inhibition [5]: Active; Activity [7]: inactive; viability at 40 µM [9]: 75.4%; Activity [10]: Non-Toxic; Activity [11]: Non-Toxic |
| O=C(Cc1ccccc1[N+](=O)[O-])OCc1cn(-c2ccc(Oc3ccccc3)cc2)nn1 | > 50% | 4.29 | 36.7 µM | – |
| COc1cc(/C=C/C(=O)CC(=O)/C=C/c2ccc(O)c(OC)c2)ccc1O | > 50% | – | – | – |
| COc1cc(C(=O)NCc2cn(-c3ccc(Oc4ccccc4)cc3)nn2)ccc1O | > 50% | 4.26 | 1.15 µM | viability at 20 µM [13]: 34.5%; Activity [14]: Active; Activity [15]: Non-Toxic |
| O=C(Cc1ccccc1[N+](=O)[O-])NCc1cn(-c2cc3ccccc3oc2=O)nn1 | > 50% | 1.9 | 11.6 µM | – |
| COc1cc(C(=O)OCc2cn(-c3cc4ccccc4oc3=O)nn2)ccc1O | < 50% | 2.61 | – | – |
| O=C(NCc1cn(-c2cc3ccccc3oc2=O)nn1)c1ccccc1O | < 50% | 2.02 | – | – |
| O=C(OCc1cn(-c2ccc(Oc3ccccc3)cc2)nn1)c1ccccc1O | < 50% | 5.18 | – | – |
| O=C(OCc1cn(-c2ccc(Oc3ccccc3)cc2)nn1)c1ccccc1 | > 50% | 5.19 | 4.73 µM | viability at 20 µM [13]: 54.1%; Activity [15]: Non-Toxic |
| O=C(Cc1ccccc1[N+](=O)[O-])NCc1cn(-c2ccc(Oc3ccccc3)cc2)nn1 | > 50% | 3.76 | 69.2 µM | – |
| COc1cc(C(=O)NCc2cn(-c3cc4ccccc4oc3=O)nn2)ccc1O | < 50% | 1.95 | – | – |
| O=C(OCc1cn(-c2cc3ccccc3oc2=O)nn1)c1ccccc1O | < 50% | 2.65 | – | – |
| COc1cc(C(=O)OCc2cn(-c3ccc(Oc4ccccc4)cc3)nn2)ccc1O | > 50% | 4.47 | 0.003 µM | Activity [16]: Toxic |
| O=C(NCc1cn(-c2cc3ccccc3oc2=O)nn1)c1ccccc1 | < 50% | 2.25 | – | – |
| O=C(NCc1cn(-c2ccc(Oc3ccccc3)cc2)nn1)c1ccccc1O | < 50% | – | – | logP ([8]; 2 h): Not Determined(Insoluble) |
| O=C(Cc1ccccc1[N+](=O)[O-])OCc1cn(-c2cc3ccccc3oc2=O)nn1 | > 50% | 2.41 | 17.7 µM | – |
| COc1cc(/C=C/C(=O)NCc2cn(-c3ccc(Oc4ccccc4)cc3)nn2)ccc1O | > 50% | 4.44 | 0.04 µM | Activity [1]: 137.18%; viability at 40 µM [2]: 87.2%; Activity [3]: 0.05%; inhibition [5]: Active; Activity [7]: 2.04%; viability at 40 µM [9]: 60.8%; Activity [10]: Non-Toxic; Activity [11]: Non-Toxic |
| O=C(NCc1cn(-c2ccc(Oc3ccccc3)cc2)nn1)c1ccccc1 | < 50% | 4.21 | – | viability at 150 µM [17]: 31.6%; Activity [18]: Non-Toxic |
| COc1cc(/C=C/C(=O)OCc2cn(-c3cc4ccccc4oc3=O)nn2)ccc1O | > 50% | 2.64 | 0.008 µM | Activity [19]: 0.71%; inhibition [20]: Active; viability at 2.5 µM [21]: 71.3%; Activity [22]: Non-Toxic; Activity [23]: inactive; Activity [24]: 107.04%; Activity [25]: Active; Activity [26]: Non-Toxic; Activity [27]: 1.09%; inhibition [28]: Active; inhibition [29]: Active; viability at 2.5 µM [30]: 91.5% |
| O=C(OCc1cn(-c2cc3ccccc3oc2=O)nn1)c1ccccc1 | < 50% | 2.38 | – | – |
